# Results gathered from unrelated publications.
# Compare with care: the assays were run in different laboratories.
# Read-out: enzyme activity
# Action: inhibitor
# KIT: Mast/stem cell growth factor receptor Kit (KIT, Homo sapiens, UniProt P10721)
# KIT D816V: Mast/stem cell growth factor receptor Kit (KIT, Homo sapiens, UniProt P10721, D816V)
SMILES,target,method,tested at,inhibition
CN1CC(Oc2cnc(C#N)cc2-c2ccn3nc(NC(=O)C4CC4)cc3c2)C1,KIT,,1 µM,4%
O=C(CSc1nc2nccnc2c(=O)n1CCc1ccccc1)Nc1nccs1,KIT D816V,,10 µM,6%
CN(C)C1CCN(CC#Cc2nn(C3CCCC3)c3nc(NCc4ccccc4)ncc23)C1 (stereo not shown),KIT,FRET,0.1 µM,1%
CNC(=O)c1cc2c(Oc3ccc(NC(=O)C4(C(=O)Nc5ccc(F)cc5)CC4)cc3)ccnc2cc1OC,"Mast/stem cell growth factor receptor Kit (KIT, Homo sapiens, UniProt P10721, V560G)",radiometric,1 µM,92%
CS(=O)(=O)Nc1cccc(-c2csc(NC(=O)CSc3nc4nccnc4c(=O)n3CCc3ccccc3)n2)c1,KIT D816V,,10 µM,-1%
COc1cc2ncnc(Nc3ccc(Oc4ccccc4)c(C)c3C)c2cc1OC,KIT,,1 µM,8%
CCCS(=O)(=O)Nc1ccc(F)c(C(=O)c2c[nH]c3ncc(-c4ccc(Cl)cc4)cc23)c1F,KIT,,1 µM,< 20%
COc1cc(-c2cc(-c3ccc(N4CCNCC4)cc3)cnc2N)cc(OC)c1OC,"Mast/stem cell growth factor receptor Kit (KIT, Homo sapiens, UniProt P10721, T670I)",,0.1 µM,3%
COc1cc2ncnc(Nc3ccc(Oc4ccccc4)cc3C)c2cc1OC,KIT,,1 µM,-1%
CC/C(=N\NC(=O)NCc1cccc(O)c1)c1ccc(O)c(C)c1O,"Mast/stem cell growth factor receptor Kit (KIT, Homo sapiens, UniProt P10721, V654A)",,0.1 µM,-0.5%
